As a reminder, the apparent Kd is the concentration giving half-maximal binding under the conditions of the assay.

Results on 48 sequences are retold here after the EternaBench riboswitch data.

This data set has as its system MS2 coat protein. In words: apparent Kd, MS2 coat protein; higher = weaker binding; RNA-MaP array; FMN 200 µM where present. A digest of the protocol:
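Apparent Kd: the median of filtered binding-curve fits from single clusters. Designs were transcribed on Illumina sequencing-chip clusters by stalled E. coli RNA polymerase and titrated with SNAP-549-labelled MS2 coat protein from 0.7 or 1.5 nM, doubling to 3 µM, in 100 mM Tris-HCl pH 7.5, 80 mM KCl, 4 mM MgCl2, BSA, DTT, yeast tRNA and Tween-20. Each series ran without and then with constant ligand, and green signal was normalised to red-channel RNA signal and control-cluster median Fmax.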

[1] abbreviates: designed as: OFF switch for flavin mononucleotide, no ligand.
[2] abbreviates: ligand present: flavin mononucleotide, designed as: OFF switch for flavin mononucleotide.
Where [3] appears, read: designed as: ON switch for flavin mononucleotide, no ligand.
Where [4] appears, read: ligand present: flavin mononucleotide, designed as: ON switch for flavin mononucleotide.

Consider “AAAUUGGUAGAGGAUAUCGCACAGGAUUUACUGCGAGAAGGCUGCACAUGAGGAUCACCCAUGUUUUGUUGCGA”, for which the “apparent Kd” value came out at 15.2 nM under setting [1] and 18.1 nM under setting [2].

Take “UGGAUCAAUACAGGAUAUGGUGACGCACAUGAGGAUCACCCAUGUCCGCAGCGUGCUAAGCACGCCCAGAAGGGUAUUGAUUCG”: the “apparent Kd” value under setting [3] came out at 722 nM and the “apparent Kd” value under setting [4] was found to be 69.4 nM.

Turning to “AAACAUGUCCGAGGAUAUCUGAAAACAUUUUUAAGAGAAGGCGGACAUGAGGAUCACCCAUGUCUCUCCUCAUCAAAUCCAAAU”, the “apparent Kd” value was 17.5 nM under setting [1] and 73.2 nM under setting [2].

Take “CGAUCGUUGCAGAAGGUUAAAAUUUUAUCUACAUGUUUAACAUGAGGAUCACCCAUGUUUAUGAUGAAGGAUAUGCAAGGGUCG”: the “apparent Kd” value under setting [1] was determined as 6.76 nM and the “apparent Kd” value under setting [2] was 6.18 nM.

Turning to “GGAGACCUCACAGGAUAUGCUGGACUUUGUCCAGCAGAAGGGUGGACAUGAGGAUCACCCAUGUGGUCUUCCAAAAUAUUUAAU”, the “apparent Kd” value was 728 nM under setting [3] and 139 nM under setting [4].

As to “AGUAUGCGGCAGGAUAUCCAUCCGCGAAAAGGUGGAGAAGGGCUGACAUGAGGAUCACCCAUGUGCGUCUUGUA”, the “apparent Kd” value under setting [1] was determined as 29.7 nM and the “apparent Kd” value under setting [2] was 31 nM.

Turning to “GGCCCGCGCGUGAGGAUAUGCUGAUUCUAGGAUUAGCAGAAGGCACAUGAGGAUCACCCAUGUCCAACUUGUCU”, the “apparent Kd” value turned out to be 28.6 nM under setting [1] and 36.1 nM under setting [2].

As to “ACGCCCUGAGGAUAUCUUUUCCCGUACAUGAGGAUCACCCAUGUUUUCCUCCGGGCUUCGAGAGAAGGCAGGCCCA”, the “apparent Kd” value under setting [1] amounted to 22.3 nM and the “apparent Kd” value under setting [2] was determined as 41.2 nM.

For the sequence “CCGGAAAGGGAGGAUAUAGGAGUCGAUAGACACCUAGAAGGCCUGACAUGAGGAUCACCCAUGUGUCCUACCGG”, the “apparent Kd” value was determined as 15 nM under setting [1] and 25 nM under setting [2].

Turning to “AUACUAAAUGAAGGAUAUCUAAGCAUAAACCUGAGAGAAGGUCAUUUUUACAUGAGGAUCACCCAUGUUGUGGUUAAUGGGUUA”, the “apparent Kd” value stood at 216 nM under setting [1] and 317 nM under setting [2].

On to “CCCGGACAUGAGGAUCACCCAUGUUAGGAUAUCUAGAGGAUCUAAACCGAAUAGAUCCAGAGAAGGGAUGUGGG”, for which the “apparent Kd” value under setting [2] worked out at 46.5 nM.

Turning to “AAGAAUCAAGGAUAUGCAUGAUACGACAUGAGGAUCACCCAUGUCCUCAUGCGUAUCCUUGCAGAAGGUGAGUAUA”, the “apparent Kd” value is, setting by setting: under setting [1], 13.8 nM; under setting [2], 17.1 nM.

Take “AUUAAACAUGAGGAUCACCCAUGUCAACAAAGUCGAGGAUAUGGGCAUAUUAUCUUAUUUCCAGAAGGCGAAUAAU”: the “apparent Kd” value came to 121 nM under setting [3] and 33.9 nM under setting [4].

“GAGAGAGGGUGAGGAUAUUUAGUGAUAAUGAUAAGAGAAGGCACAGACAUGAGGAUCACCCAUGUGGGAAUAAUCCAGAGAGAG”: the “apparent Kd” value under setting [3] was 298 nM and the “apparent Kd” value under setting [4] amounted to 290 nM.

Regarding “AGGUACAUGAGGAUCACCCAUGUAAGAGCCCUCAUGCGAUGUAGAAGGAUAAUGCGAGAAGAGCUAUAGGAUAUACAUGAGAAA”, the “apparent Kd” value by setting is: under setting [1], 156 nM; under setting [2], 139 nM.

On to “AUAUGAUAGAUAGGAUAUACUAUGGUUGAAGAAGUAGAAGGAUCAAUUGGGAAAUGUACAUGAGGAUCACCCAUGUUAUGGGUU”, for which the “apparent Kd” value reads like this: under setting [3], 943 nM; under setting [4], 493 nM.

Turning to “CUACCUUAUGAGAAGGCGAUCAUGAAACAUGAUCGAGGAUAUCAUGUAAACAUGAGGAUCACCCAUGUAUGGGUAUUAUGGUAG”, the “apparent Kd” value runs as follows: under setting [3], 331 nM; under setting [4], 40.4 nM.

For the sequence “ACAUGUAAUGCAGGAUAUUUUACACAUGAGGAUCACCCAUGUGACCAGAGGAAUUGCUAUGAGUAAAAGAAGGGUAUGUACAUG”, the “apparent Kd” value is, setting by setting: under setting [1], 72.3 nM; under setting [2], 86.4 nM.

“GAGAAGUCAGGAUAUCCAUGGCGGCACUUGCGUGGUGGCGUGGAGAAGGGACAUGAGGAUCACCCAUGUAAAGC”: the “apparent Kd” value was found to be 54 nM under setting [1] and 34.9 nM under setting [2].

For “AGAUUCAUGGCCCGUUCGGGCUCACAUGAGGAUCACCCAUGUGAGGAUAUGAUAUACCUGAUUUAUCAGAAGGCGCAUGCGAAA”, the “apparent Kd” value is 7.22 nM under setting [1] and 10.3 nM under setting [2].

With “UAGAAGUCAGGAUAUGCAUGGCGGGACUUGCGUCGUGGCGUGCAGAAGGGACAUGAGGAUCACCCAUGUAAAGG”, the “apparent Kd” value runs as follows: under setting [1], 159 nM; under setting [2], 265 nM.

For the sequence “AGGCGAGUAGGAUAUGCGUAUUUACAGGAAAGCUGGAUGGUACAUGAGGAUCACCCAUGUAGAAGGGCUCUGAA”, the “apparent Kd” value under setting [1] came out at 21.2 nM and the “apparent Kd” value under setting [2] amounted to 19.4 nM.

With “GUAGCAUACCGAGGAUAUUCAUAUAGGAAACAAACAUGAGGAUCACCCAUGUGGCGAAAGCCUUGGGAGAAGGCGGAAUGCUAC”, the “apparent Kd” value is, setting by setting: under setting [3], 115 nM; under setting [4], 21.1 nM.

As for “AAAAAACAUGAGGAUCACCCAUGUGAGGAUAUGAUGAAAGAUUGAAAAAGGUUGAAAGUCAGAAGGUAUGUGAA”, the “apparent Kd” value reads like this: under setting [1], 56.9 nM; under setting [2], 59.7 nM.

For “CCGUUUUGAGGAUAUCCACCCUCAUACAUGAGGAUCACCCAUGUUCACCCUUGGGUUCCCGGAGAAGGCAGUUUUC”, the “apparent Kd” value by setting is: under setting [1], 1120 nM; under setting [2], 828 nM.

Consider “AAAUUUAACGAAGGAUAUACUAACAUGAGGAUCACCCAUGUGUGUUUCGUGUUGCUGAAAUUCGGGUAGAAGGUCGUAUACAUA”, for which the “apparent Kd” value came out at 41 nM under setting [1] and 28.7 nM under setting [2].

Consider “AGCUGUGGCCGAGGAUAUCUAAAUUCUCAAAACGAAAUAUAAUCGAACAUGAGGAUCACCCAUGUAGAGAAGGCGGUCUCAGCA”, for which the “apparent Kd” value came out at 39 nM under setting [1] and 298 nM under setting [2].

Consider “AAAGAUCCUCAGAAGGGCUCGUCCUAUAAGAUAGCAGGAUAUGAGGAGAUUGCCAAACAUGAGGAUCACCCAUGUAGUUGGAGU”, for which the “apparent Kd” value stood at 83.5 nM under setting [3] and 14.8 nM under setting [4].

“UGGUACUAGGGAGGAUAUGGGAAGAUACAUGAGGAUCACCCAUGUUUAAGAAUGCCGAGAGGUAACUAGAAGGCCCUAGUACCU”: the “apparent Kd” value by setting is: under setting [3], 455 nM; under setting [4], 15.1 nM.

Consider “CUUCGGGCAGGAUAUGCUGUUUGUGACAUGAGGAUCACCCAUGUGAUGCAGUUUGGGUGUGCAGAAGGGCCUGAGU”, for which the “apparent Kd” value under setting [1] turned out to be 54.6 nM and the “apparent Kd” value under setting [2] was 67.2 nM.

On to “UCUCGAUGUGUAGGAUAUCUGACCACUAUGACAAGAGAAGGGCACAUGAGGAUCACCCAUGUGGAGGACCACUGGUUCAGAUUA”, for which the “apparent Kd” value turned out to be 40.9 nM under setting [1] and 51 nM under setting [2].

As for “GUCAGCUCGUGAGGAUAUACAUGUGCUGGAGACAGCACUAUUAAAUUCACAUGAGGAUCACCCAUGUAGAAGGCACGAGCUGAU”, the “apparent Kd” value runs as follows: under setting [1], 15.2 nM; under setting [2], 18.6 nM.

Take “UAGUUAUUCACAGGAUAUCGCCUCUUAUUACAUGAGGAUCACCCAUGUUUAUUUUGUUACAUGUUCGAGAAGGGUGUAGCCGUU”: the “apparent Kd” value amounted to 345 nM under setting [1] and 375 nM under setting [2].

With “ACAUGACAUGAGGAUCACCCAUGUCGAUAAAAGCAAGGAUAUGGGCCCGAGUCGUUCGGACCAGAAGGUGCGUCUC”, the “apparent Kd” value is, setting by setting: under setting [3], 23.6 nM; under setting [4], 18 nM.

Take “UAUUAAUACAUAUACAUGAGGAUCACCCAUGUCAAAAGACAUGAGGAUAUGGAUCCUAAUUGGAUCCAGAAGGCAUGAAUAAUU”: the “apparent Kd” value under setting [3] was 347 nM and the “apparent Kd” value under setting [4] came to 17.6 nM.

In the case of “GCGCUUAUACAGAAGGCCAUAUACAUGAGGAUCACCCAUGUUAUUUGGUGGAGGAUAUGUUUUUUAUUACAGGUUGAUGAGCGC”, the “apparent Kd” value under setting [3] was found to be 7.58 nM and the “apparent Kd” value under setting [4] came out at 6.52 nM.

For the sequence “AAUUUACAGGGAGGAUAUACAUGAGGAUCACCCAUGUAAUCAUAUGAUAUUUUUUUUGUAUGAGUGUAGAAGGCCCAAAUAAAA”, the “apparent Kd” value under setting [1] is 9.32 nM and the “apparent Kd” value under setting [2] worked out at 11.1 nM.

Take “AGUCAUACAGGAUAUACAUGAGGAUCACCCAUGUUUAUCCUAAAAUAAAGAUCCUCAUGUAGAAGGGUAUGACA”: the “apparent Kd” value by setting is: under setting [1], 12.8 nM; under setting [2], 12.6 nM.

For “UAUGUAUUCGUAGGAUAUCCGUUGAGACCGUGUGGAGAAGGACGAACAUGAGGAUCACCCAUGUAUCAUGGUGUAGACAAUUUU”, the “apparent Kd” value runs as follows: under setting [1], 115 nM; under setting [2], 353 nM.

On to “AUCAGCUCGUCAGGAUAUAUGUCACUGCUUCGGCAGUGUGGUAAGAUUACAUGAGGAUCACCCAUGUAGAAGGGACGAGCUGAU”, for which the “apparent Kd” value is 6.12 nM under setting [1] and 6.9 nM under setting [2].

In the case of “CAAGGGUUAGGAUAUGGACGCUUAUAUUUGUAGCGGCGAAGCCAGAAGGAACAUGAGGAUCACCCAUGUUGGGA”, the “apparent Kd” value worked out at 60.4 nM under setting [1] and 108 nM under setting [2].

For the sequence “GUCCUCAAGACAGGAUAUCCAUACAACGCGCUAGGAGAAGGGUCUACAUGAGGAUCACCCAUGUGAUUCUGAGAAUUUGGUGGG”, the “apparent Kd” value reads like this: under setting [1], 313 nM; under setting [2], 148 nM.

For the sequence “UGCGUACAAGCAGACAUGAGGAUCACCCAUGUAGUCUUAUGCGAGGAUAUCGGGAAGGAGGAUUCCGAGAAGGUGCGGUGAGCC”, the “apparent Kd” value by setting is: under setting [3], 25.4 nM; under setting [4], 21.9 nM.

With “GGAAAACAUGAGGAUCACCCAUGUGAGGAUAUCGAUGUCCAAAGAGAGGUGCGGGACUCGAGAAGGCACUUGGA”, the “apparent Kd” value was found to be 45.9 nM under setting [1] and 50.2 nM under setting [2].

Consider “GGAUAGGACAGAGGAUAUACGUGCUAGAGAUACUAGUAAAAUUUCCUCACAUGAGGAUCACCCAUGUAGAAGGCUGUCCUAUCG”, for which the “apparent Kd” value is 36.1 nM under setting [1] and 684 nM under setting [2].

On to “GUCAGCUCGUGAGGAUAUACAUGUGCUGGAUACAGCACUAAAGAUUUCACAUGAGGAUCACCCAUGUAGAAGGCACGAGCUGAU”, for which the “apparent Kd” value under setting [1] came out at 16.9 nM and the “apparent Kd” value under setting [2] was determined as 38 nM.

On to “AAAAGACAUGAGGAUCACCCAUGUCAGGAUAUCUAUAUUCAAGGGUCGGAGGGAAUACAGAGAAGGGAUGAGGG”, for which the “apparent Kd” value under setting [1] was 21.8 nM and the “apparent Kd” value under setting [2] was 24.8 nM.

Consider “UGAAAUCAUGUAGGAUAUGCAUGGCGAAGCUACGCAGAAGGACAUGAGGAUCACCCAUGUUAUAGCUACCCAGUUCGGUGGCAA”, for which the “apparent Kd” value runs as follows: under setting [1], 141 nM; under setting [2], 118 nM.
